{"data": "Measured values of several laboratories", "Melanocortin receptor 3": "Melanocortin receptor 3 (Mus musculus, UniProt P33033)", "ADORA2B": "Adenosine receptor A2b (ADORA2B, Homo sapiens, UniProt P29275)", "note": "Protocols differ between the studies behind these lines."}
{"target": "Tyrosine-protein kinase JAK1, JH2 (JAK1, Homo sapiens, UniProt P23458)", "observed": "binding", "method": "competition with immobilised ligand", "quantity": "Kd", "value": "0.29 µM", "SMILES": "c1cncc(-c2cccc(Nc3nccc(NC4CCCCC4)n3)c2)c1"}
{"target": "Melanocortin receptor 3", "observed": "reporter gene", "action": "agonist", "quantity": "EC50", "value": "> 100 µM", "SMILES": "N=C(N)NCCC[C@H](NC(=O)[C@@H](N)CC(=O)O)C(=O)N[C@@H](Cc1ccccc1)C(=O)O"}
{"target": "Prostaglandin E2 receptor EP2 subtype (PTGER2, Homo sapiens, UniProt P43116)", "observed": "cAMP", "action": "antagonist", "method": "TR-FRET", "quantity": "Kb", "value": "~0.01 µM", "SMILES": "Cc1cc2ccccc2n1CCNC(=O)c1ccc(N2CCCCC2)cc1"}
{"target": "ADORA2B", "observed": "ligand displacement", "method": "radioligand", "notes": "cell membranes", "quantity": "Ki", "value": "> 10 µM", "SMILES": "C#CCN1CCCn2c1nc1c2c(=O)n(C)c(=O)n1C"}
{"target": "speC (Escherichia coli, UniProt P21169)", "observed": "binding", "method": "ITC", "quantity": "Kd", "value": "1.6 µM", "SMILES": "Nc1nc2c(ncn2[C@@H]2O[C@H](COP(=O)(O)OP(=O)(O)O)[C@@H](OP(=O)(O)OP(=O)(O)O)[C@H]2O)c(=O)[nH]1"}
{"target": "ADORA2B", "observed": "ligand displacement", "method": "radioligand", "notes": "cell membranes", "quantity": "Ki", "value": "> 10 µM", "SMILES": "CCCN1CCCn2c1nc1c2c(=O)n(C)c(=O)n1C"}
{"target": "Toll-like receptor 7 (TLR7, Homo sapiens, UniProt Q9NYK1)", "observed": "reporter gene", "action": "agonist", "quantity": "EC50", "value": "127 µM", "SMILES": "CCCCOc1nc(N)c2[nH]c(=O)n(CCN)c2n1"}
{"target": "Muscleblind-like protein 1 (Homo sapiens, UniProt Q9NR56)", "observed": "binding", "notes": "lysate", "quantity": "Kd", "value": "0.023 µM", "SMILES": "Cc1cc2nc3c(=O)[nH]c(=O)nc-3n(C[C@H](O)[C@H](O)[C@H](O)COP(=O)(O)OP(=O)(O)OC[C@H]3O[C@@H](n4cnc5c(N)ncnc54)[C@H](O)[C@@H]3O)c2cc1C"}
{"target": "Melanocortin receptor 3", "observed": "reporter gene", "action": "agonist", "quantity": "EC50", "value": "> 100 µM", "SMILES": "N=C(N)NCCC[C@H](NC(=O)[C@H](CC(=O)O)NC(=O)[C@@H](N)Cc1c[nH]c2ccccc12)C(=O)N[C@@H](Cc1ccccc1)C(=O)NCC(=O)O"}
{"target": "Protein polybromo-1, bromodomain (PBRM1, Homo sapiens, UniProt Q86U86)", "observed": "binding", "method": "SPR", "quantity": "Kd", "value": "0.62 µM", "SMILES": "Cc1ncsc1-c1ccc(CNC(=O)[C@@H]2C[C@H](O)CN2C(=O)[C@@H](NC(=O)C2(F)CC2)C(C)(C)C)c(OCCOc2ccc(CN3CCN(c4cc(-c5ccccc5O)nnc4N)CC3)cc2)c1"}
{"target": "Melanocortin receptor 3", "observed": "reporter gene", "action": "agonist", "quantity": "EC50", "value": "> 100 µM", "SMILES": "N=C(N)NCCC[C@H](N)C(=O)N[C@@H](Cc1ccccc1)C(=O)NCC(=O)O"}
{"target": "ADORA2B", "observed": "GTPγS binding", "action": "agonist", "notes": "cell membranes", "quantity": "EC50", "value": "13.2 µM", "SMILES": "CCNC(=O)[C@H]1O[C@@H](n2cnc3c(N)nc(NN=C[C@H]4CCC=CO4)nc32)[C@H](O)[C@@H]1O"}
{"target": "Melanocortin receptor 3", "observed": "reporter gene", "action": "agonist", "quantity": "EC50", "value": "> 100 µM", "SMILES": "CSCC[C@H](NC(=O)[C@@H](NC(=O)[C@@H](N)Cc1ccc(O)cc1)C(C)C)C(=O)NCC(=O)N[C@@H](Cc1c[nH]cn1)C(=O)N[C@@H](Cc1ccccc1)C(=O)O"}
{"target": "ADORA2B", "observed": "ligand displacement", "method": "radioligand", "notes": "cell membranes", "quantity": "Ki", "value": "> 10 µM", "SMILES": "CCCCCC(C)N1CCCn2c1nc1c2c(=O)n(C)c(=O)n1C (centres unmarked)"}
